This is an account of results in ChEMBL document CHEMBL2321676, “Antimalarial and Structural Studies of Pyridine-containing Inhibitors of 1-Deoxyxylulose-5-phosphate Reductoisomerase” (ACS Med Chem Lett, 2013).

The subject of data set [1] is Plasmodium falciparum. As to the kind of experiment: Antimalarial activity against Plasmodium falciparum 3D7 after 3 days by SYBR green I assay. The note with it: 3D7, 72 h. It counts as functional, organism-based.
Data set [2] concerns Plasmodium falciparum. The experiment in a line: Antimalarial activity against Plasmodium falciparum Dd2 after 3 days by SYBR green I assay. It counts as functional, organism-based. The following applies: Dd2, 72 h.
The test system of a further data set is WI-38. As to the kind of experiment: Cytotoxicity against human WI38 cells after 48 hrs by MTS assay. It counts as cell-based. The note with it: WI-38, 48 h.
Data set [3] in a line: Selectivity index, ratio of EC50 for human WI38 cells to EC50 for Plasmodium falciparum. It counts as toxicity, cell-based, WI-38. The note with it: read-out: Ratio EC50.
The subject of data set [4] is Plasmodium falciparum. As to the kind of experiment: Ratio of fosmidomycin Ki to compound Ki for Plasmodium falciparum recombinant DXR.
Data set [5] is described as follows: Inhibition of Plasmodium falciparum recombinant DXR using DXP as substrate preincubated for 5 mins. The method, boiled down: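 Recombinant P. falciparum DXR. Inhibition is expressed as Ki.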
The nature of data set [6]: Inhibition of Escherichia coli recombinant DXR using DXP as substrate preincubated for 5 mins.
Data set [7] is described as follows: Half life in plasma (unknown origin). It counts as ADME, cell-free. The following applies: unidentified.

As to `CC(=O)N(O)CCC(c1ccccc1)P(=O)(O)O` (stereo unspecified), the figures for the EC50 in the data set on Plasmodium falciparum [1] and in the data set on Plasmodium falciparum [2] were 3500 nM and 1700 nM, respectively.
Taken in the same sequence, the figures for `CCN(CC)CCCC(C)Nc1ccnc2cc(Cl)ccc12` (stereo unspecified) [CHLOROQUINE] were 21 nM and 120 nM.
For the molecule `O=CN(O)CCC(c1ccncc1)P(=O)(O)O` (stereo unspecified), the EC50 is over 300000 nM in the data set with WI-38, 180 nM with Plasmodium falciparum [1] and 170 nM in the data set with Plasmodium falciparum [2]. The selectivity ratio in data set [3] is over 1700. Moreover, the Ratio Ki in the data set on Plasmodium falciparum [4] was 2.4. The figures for the Ki in data set [5] and in data set [6] were 8.9 nM and 35 nM, respectively.
Regarding `O=CN(O)CCC(c1cccnc1)P(=O)(O)O` (stereo unspecified), the EC50 with WI-38 was over 300000 nM; in the data set on Plasmodium falciparum [1], 340 nM; in the data set with Plasmodium falciparum [2] it was 180 nM. Further, the selectivity ratio in data set [3] was over 1700. Further, the Ki in data set [5] stood at 13 nM; in data set [6], 87 nM.
Consider `O=CN(O)CCCP(=O)(O)O` [FOSMIDOMYCIN], for which the EC50 was found to be 1170 nM in the data set on Plasmodium falciparum [1] and 440 nM in the data set with Plasmodium falciparum [2]. The half-life in data set [7] is 1 h.
With `CC(=O)N(O)CCC(c1cccnc1)P(=O)(O)O` (stereo unspecified), the EC50 in the data set on WI-38 was over 300000 nM; in the data set with Plasmodium falciparum [1], 440 nM; in the data set with Plasmodium falciparum [2], 310 nM. Besides, the selectivity ratio in data set [3] was over 1700. Moreover, the Ratio Ki with Plasmodium falciparum [4] amounted to 11. Besides, the Ki in data set [5] came to 1.9 nM; in data set [6], 42 nM.
With `O=CN(O)CCC(c1ccccc1)P(=O)(O)O` (stereo unspecified), the results for the Ki in data set [5] and in data set [6] were 480 nM and 1500 nM, respectively.
As to `CC(=O)N(O)CCC(c1ccncc1)P(=O)(O)O` (stereo unspecified), the EC50 was over 300000 nM in the data set with WI-38, 630 nM in the data set with Plasmodium falciparum [1] and 460 nM in the data set with Plasmodium falciparum [2]. For the same molecule, the selectivity ratio in data set [3] is over 1700. The Ratio Ki in the data set on Plasmodium falciparum [4] is 1.6. The inhibition constant Ki in data set [5] is 13 nM; in data set [6], 82 nM.

The EC50 is the midpoint of the concentration-response curve. The low end stands for a more potent agent, the high end for a less potent agent. Usually Ki stands for the equilibrium dissociation constant of an inhibitor or competing ligand from its target. The half-life is the time in which the quantity being followed falls by half.
